# System: Fibroblast
# Experiment: Multiplex assay against human fibroblast
# Type: toxicity, cell-based
# Procedure, shortened: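 Cells stained live at seeding with Hoechst33342, BioTracker Green Microtubule Cytoskeleton Dye, MitoTracker Red and Annexin V Alexa Fluor 680 were imaged on a CQ1 microscope at 37°C and 5% CO2 after compound addition. Their classification by CellPathfinder machine-learning gating ran from Hoechst high-intensity objects versus normal cells, to healthy, pyknosed or fragmented nuclei among normal cells, to mitotic or apoptotic among pyknosed cells. Tubulin, mitochondrial-mass and membrane-permeability phenotypes are per cents of healthy-nucleus cells.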
# [1] = 12 h, 1 µM, compound concentration 1 uM, replicate 1
# [2] = 12 h, 1 µM, compound concentration 1 uM, replicate 2
# [3] = 12 h, 10 µM, compound concentration 10 uM, replicate 1
# [4] = 12 h, 10 µM, compound concentration 10 uM, replicate 2
# [5] = 24 h, 1 µM, compound concentration 1 uM, replicate 1
# [6] = 24 h, 1 µM, compound concentration 1 uM, replicate 2
# [7] = 24 h, 10 µM, compound concentration 10 uM, replicate 1
# [8] = 24 h, 10 µM, compound concentration 10 uM, replicate 2
# [9] = 48 h, 1 µM, compound concentration 1 uM, replicate 1
# [10] = 48 h, 1 µM, compound concentration 1 uM, replicate 2
# [11] = 48 h, 10 µM, compound concentration 10 uM, replicate 1
# [12] = 48 h, 10 µM, compound concentration 10 uM, replicate 2
structure (smiles),measurement,setting,value
Cc1c[nH]c2nccc(Oc3c(F)cc(Nc4cc(Cl)nc(N)n4)cc3F)c12 [BAY-549],Population Apoptotic (%),[1],54%
same,Population Fragmented Nuclei (%),[1],25%
same,Population Healthy Nuclei (%),[1],41%
same,Population Hoechst High Intensity Objects (%),[1],12%
same,Population Membrane Permeable-Phenotype (%),[1],32%
same,Population Mitochondria Different-Phenotype (%),[1],3%
same,Population Mitotic Cells (%),[1],46%
same,Population Normal (%),[1],87%
same,Population Pyknosed Nuclei (%),[1],33%
same,Population Tubulin-Different-Phenotype (%),[1],38%
same,Total Cell Count,[1],172
same,Population Apoptotic (%),[2],44%
same,Population Fragmented Nuclei (%),[2],12%
same,Population Healthy Nuclei (%),[2],73%
same,Population Hoechst High Intensity Objects (%),[2],5%
same,Population Membrane Permeable-Phenotype (%),[2],4%
same,Population Mitochondria Different-Phenotype (%),[2],6%
same,Population Mitotic Cells (%),[2],55%
same,Population Normal (%),[2],94%
same,Population Pyknosed Nuclei (%),[2],14%
same,Population Tubulin-Different-Phenotype (%),[2],12%
same,Total Cell Count,[2],68
same,Population Apoptotic (%),[3],66%
same,Population Fragmented Nuclei (%),[3],23%
same,Population Healthy Nuclei (%),[3],31%
same,Population Hoechst High Intensity Objects (%),[3],10%
same,Population Membrane Permeable-Phenotype (%),[3],21%
same,Population Mitochondria Different-Phenotype (%),[3],0%
same,Population Mitotic Cells (%),[3],33%
same,Population Normal (%),[3],90%
same,Population Pyknosed Nuclei (%),[3],45%
same,Population Tubulin-Different-Phenotype (%),[3],21%
same,Total Cell Count,[3],130
same,Population Apoptotic (%),[4],40%
same,Population Fragmented Nuclei (%),[4],17%
same,Population Healthy Nuclei (%),[4],65%
same,Population Hoechst High Intensity Objects (%),[4],6%
same,Population Membrane Permeable-Phenotype (%),[4],7%
same,Population Mitochondria Different-Phenotype (%),[4],10%
same,Population Mitotic Cells (%),[4],60%
same,Population Normal (%),[4],93%
same,Population Pyknosed Nuclei (%),[4],17%
same,Population Tubulin-Different-Phenotype (%),[4],10%
same,Total Cell Count,[4],62
same,Population Apoptotic (%),[5],50%
same,Population Fragmented Nuclei (%),[5],32%
same,Population Healthy Nuclei (%),[5],40%
same,Population Hoechst High Intensity Objects (%),[5],10%
same,Population Membrane Permeable-Phenotype (%),[5],26%
same,Population Mitochondria Different-Phenotype (%),[5],9%
same,Population Mitotic Cells (%),[5],50%
same,Population Normal (%),[5],89%
same,Population Pyknosed Nuclei (%),[5],27%
same,Population Tubulin-Different-Phenotype (%),[5],34%
same,Total Cell Count,[5],170
same,Population Apoptotic (%),[6],46%
same,Population Fragmented Nuclei (%),[6],8%
same,Population Healthy Nuclei (%),[6],71%
same,Population Hoechst High Intensity Objects (%),[6],3%
same,Population Membrane Permeable-Phenotype (%),[6],5%
same,Population Mitochondria Different-Phenotype (%),[6],7%
same,Population Mitotic Cells (%),[6],53%
same,Population Normal (%),[6],96%
same,Population Pyknosed Nuclei (%),[6],20%
same,Population Tubulin-Different-Phenotype (%),[6],18%
same,Total Cell Count,[6],77
same,Population Apoptotic (%),[7],70%
same,Population Fragmented Nuclei (%),[7],44%
same,Population Healthy Nuclei (%),[7],30%
same,Population Hoechst High Intensity Objects (%),[7],21%
same,Population Membrane Permeable-Phenotype (%),[7],13%
same,Population Mitochondria Different-Phenotype (%),[7],13%
same,Population Mitotic Cells (%),[7],30%
same,Population Normal (%),[7],78%
same,Population Pyknosed Nuclei (%),[7],25%
same,Population Tubulin-Different-Phenotype (%),[7],33%
same,Total Cell Count,[7],152
same,Population Apoptotic (%),[8],71%
same,Population Fragmented Nuclei (%),[8],12%
same,Population Healthy Nuclei (%),[8],62%
same,Population Hoechst High Intensity Objects (%),[8],5%
same,Population Membrane Permeable-Phenotype (%),[8],11%
same,Population Mitochondria Different-Phenotype (%),[8],20%
same,Population Mitotic Cells (%),[8],28%
same,Population Normal (%),[8],94%
same,Population Tubulin-Different-Phenotype (%),[8],20%
same,Total Cell Count,[8],59
same,Population Apoptotic (%),[9],66%
same,Population Fragmented Nuclei (%),[9],41%
same,Population Healthy Nuclei (%),[9],46%
same,Population Hoechst High Intensity Objects (%),[9],14%
same,Population Membrane Permeable-Phenotype (%),[9],13%
same,Population Mitochondria Different-Phenotype (%),[9],1%
same,Population Mitotic Cells (%),[9],33%
same,Population Normal (%),[9],85%
same,Population Pyknosed Nuclei (%),[9],12%
same,Population Tubulin-Different-Phenotype (%),[9],19%
same,Total Cell Count,[9],170
same,Population Apoptotic (%),[10],100%
same,Population Fragmented Nuclei (%),[10],26%
same,Population Healthy Nuclei (%),[10],72%
same,Population Hoechst High Intensity Objects (%),[10],11%
same,Population Membrane Permeable-Phenotype (%),[10],10%
same,Population Mitotic Cells (%),[10],0%
same,Population Normal (%),[10],88%
same,Population Pyknosed Nuclei (%),[10],0%
same,Population Tubulin-Different-Phenotype (%),[10],5%
same,Total Cell Count,[10],184
same,Population Apoptotic (%),[11],80%
same,Population Fragmented Nuclei (%),[11],56%
same,Population Healthy Nuclei (%),[11],29%
same,Population Hoechst High Intensity Objects (%),[11],20%
same,Population Membrane Permeable-Phenotype (%),[11],16%
same,Population Mitochondria Different-Phenotype (%),[11],16%
same,Population Mitotic Cells (%),[11],20%
same,Population Normal (%),[11],79%
same,Population Pyknosed Nuclei (%),[11],13%
same,Population Tubulin-Different-Phenotype (%),[11],23%
same,Total Cell Count,[11],180
same,Population Apoptotic (%),[12],57%
same,Population Fragmented Nuclei (%),[12],50%
same,Population Healthy Nuclei (%),[12],45%
same,Population Hoechst High Intensity Objects (%),[12],17%
same,Population Membrane Permeable-Phenotype (%),[12],5%
same,Population Mitochondria Different-Phenotype (%),[12],10%
same,Population Mitotic Cells (%),[12],42%
same,Population Normal (%),[12],82%
same,Population Pyknosed Nuclei (%),[12],3%
same,Population Tubulin-Different-Phenotype (%),[12],6%
same,Total Cell Count,[12],239
COc1ccc(-c2ccc3ncc4c(c3c2)n(-c2ccc(N3CCNCC3)c(C(F)(F)F)c2)c(=O)n4C)cn1.O=C(O)/C=C\C(=O)O [BGT-226],Population Apoptotic (%),[1],67%
same,Population Fragmented Nuclei (%),[1],34%
same,Population Healthy Nuclei (%),[1],14%
same,Population Hoechst High Intensity Objects (%),[1],14%
same,Population Membrane Permeable-Phenotype (%),[1],26%
same,Population Mitochondria Different-Phenotype (%),[1],33%
same,Population Mitotic Cells (%),[1],32%
same,Population Normal (%),[1],85%
same,Population Pyknosed Nuclei (%),[1],50%
same,Population Tubulin-Different-Phenotype (%),[1],93%
same,Total Cell Count,[1],122
same,Population Apoptotic (%),[2],81%
same,Population Fragmented Nuclei (%),[2],24%
same,Population Healthy Nuclei (%),[2],45%
same,Population Hoechst High Intensity Objects (%),[2],17%
same,Population Membrane Permeable-Phenotype (%),[2],70%
same,Population Mitochondria Different-Phenotype (%),[2],94%
same,Population Mitotic Cells (%),[2],18%
same,Population Normal (%),[2],82%
same,Population Pyknosed Nuclei (%),[2],29%
same,Population Tubulin-Different-Phenotype (%),[2],94%
same,Total Cell Count,[2],45
same,Population Apoptotic (%),[3],62%
same,Population Fragmented Nuclei (%),[3],27%
same,Population Healthy Nuclei (%),[3],2%
same,Population Hoechst High Intensity Objects (%),[3],14%
same,Population Membrane Permeable-Phenotype (%),[3],50%
same,Population Mitochondria Different-Phenotype (%),[3],0%
same,Population Mitotic Cells (%),[3],37%
same,Population Normal (%),[3],85%
same,Population Pyknosed Nuclei (%),[3],69%
same,Population Tubulin-Different-Phenotype (%),[3],0%
same,Total Cell Count,[3],89
same,Population Apoptotic (%),[4],100%
same,Population Fragmented Nuclei (%),[4],70%
same,Population Healthy Nuclei (%),[4],9%
same,Population Hoechst High Intensity Objects (%),[4],62%
same,Population Membrane Permeable-Phenotype (%),[4],24%
same,Population Mitochondria Different-Phenotype (%),[4],32%
same,Population Mitotic Cells (%),[4],0%
same,Population Normal (%),[4],37%
same,Population Pyknosed Nuclei (%),[4],19%
same,Population Tubulin-Different-Phenotype (%),[4],24%
same,Total Cell Count,[4],675
same,Population Apoptotic (%),[5],69%
same,Population Fragmented Nuclei (%),[5],45%
same,Population Healthy Nuclei (%),[5],12%
same,Population Hoechst High Intensity Objects (%),[5],18%
same,Population Membrane Permeable-Phenotype (%),[5],58%
same,Population Mitochondria Different-Phenotype (%),[5],16%
same,Population Mitotic Cells (%),[5],30%
same,Population Normal (%),[5],81%
same,Population Pyknosed Nuclei (%),[5],41%
same,Population Tubulin-Different-Phenotype (%),[5],50%
same,Total Cell Count,[5],115
same,Population Apoptotic (%),[6],83%
same,Population Fragmented Nuclei (%),[6],20%
same,Population Healthy Nuclei (%),[6],40%
same,Population Hoechst High Intensity Objects (%),[6],30%
same,Population Membrane Permeable-Phenotype (%),[6],66%
same,Population Mitochondria Different-Phenotype (%),[6],91%
same,Population Mitotic Cells (%),[6],16%
same,Population Normal (%),[6],69%
same,Population Pyknosed Nuclei (%),[6],40%
same,Population Tubulin-Different-Phenotype (%),[6],91%
same,Total Cell Count,[6],43
same,Population Apoptotic (%),[7],58%
same,Population Fragmented Nuclei (%),[7],23%
same,Population Healthy Nuclei (%),[7],32%
same,Population Hoechst High Intensity Objects (%),[7],26%
same,Population Membrane Permeable-Phenotype (%),[7],38%
same,Population Mitochondria Different-Phenotype (%),[7],0%
same,Population Mitotic Cells (%),[7],41%
same,Population Normal (%),[7],73%
same,Population Pyknosed Nuclei (%),[7],44%
same,Population Tubulin-Different-Phenotype (%),[7],52%
same,Total Cell Count,[7],89
same,Population Apoptotic (%),[8],100%
same,Population Fragmented Nuclei (%),[8],79%
same,Population Healthy Nuclei (%),[8],10%
same,Population Hoechst High Intensity Objects (%),[8],64%
same,Population Membrane Permeable-Phenotype (%),[8],69%
same,Population Mitochondria Different-Phenotype (%),[8],60%
same,Population Mitotic Cells (%),[8],0%
same,Population Normal (%),[8],35%
same,Population Pyknosed Nuclei (%),[8],9%
same,Population Tubulin-Different-Phenotype (%),[8],60%
same,Total Cell Count,[8],614
same,Population Apoptotic (%),[9],84%
same,Population Fragmented Nuclei (%),[9],55%
same,Population Healthy Nuclei (%),[9],25%
same,Population Hoechst High Intensity Objects (%),[9],38%
same,Population Membrane Permeable-Phenotype (%),[9],58%
same,Population Mitochondria Different-Phenotype (%),[9],11%
same,Population Mitotic Cells (%),[9],15%
same,Population Normal (%),[9],61%
same,Population Pyknosed Nuclei (%),[9],19%
same,Population Tubulin-Different-Phenotype (%),[9],47%
same,Total Cell Count,[9],111
same,Population Apoptotic (%),[10],62%
same,Population Fragmented Nuclei (%),[10],28%
same,Population Healthy Nuclei (%),[10],59%
same,Population Hoechst High Intensity Objects (%),[10],27%
same,Population Membrane Permeable-Phenotype (%),[10],19%
same,Population Mitochondria Different-Phenotype (%),[10],19%
same,Population Mitotic Cells (%),[10],37%
same,Population Normal (%),[10],72%
same,Population Pyknosed Nuclei (%),[10],11%
same,Population Tubulin-Different-Phenotype (%),[10],85%
same,Total Cell Count,[10],188
same,Population Apoptotic (%),[11],66%
same,Population Fragmented Nuclei (%),[11],57%
same,Population Healthy Nuclei (%),[11],37%
same,Population Hoechst High Intensity Objects (%),[11],42%
same,Population Membrane Permeable-Phenotype (%),[11],50%
same,Population Mitochondria Different-Phenotype (%),[11],4%
same,Population Mitotic Cells (%),[11],33%
same,Population Normal (%),[11],57%
same,Population Pyknosed Nuclei (%),[11],4%
same,Population Tubulin-Different-Phenotype (%),[11],58%
same,Total Cell Count,[11],111
same,Population Apoptotic (%),[12],25%
same,Population Fragmented Nuclei (%),[12],75%
same,Population Healthy Nuclei (%),[12],17%
same,Population Hoechst High Intensity Objects (%),[12],44%
same,Population Membrane Permeable-Phenotype (%),[12],44%
same,Population Mitochondria Different-Phenotype (%),[12],33%
same,Population Mitotic Cells (%),[12],75%
same,Population Normal (%),[12],55%
same,Population Pyknosed Nuclei (%),[12],7%
same,Population Tubulin-Different-Phenotype (%),[12],55%
same,Total Cell Count,[12],94

# Reference: ChEMBL document CHEMBL4689842, “EUbOPEN Chemogenomics Library wave 1” (2021)
